From ChEMBL document CHEMBL1671727, “Expression, purification, and characterization of Aspergillus fumigatus sterol 14-alpha demethylase (CYP51) isoenzymes A and B” (Antimicrob Agents Chemother, 2010)
Values after ≈ are worked out from the molar mass of the structure shown.

How the values were obtained:
[1] = target: T1, 14-alpha sterol demethylase (Neosartorya fumigata (Aspergillus fumigatus), UniProt Q96W81); test: Binding affinity to Aspergillus fumigatus AF293 sterol 14-alpha demethylase isoenzyme B expressed in Escherichia coli assessed as tight binding affinity constant
T1 sequence (Q96W81 whole entry): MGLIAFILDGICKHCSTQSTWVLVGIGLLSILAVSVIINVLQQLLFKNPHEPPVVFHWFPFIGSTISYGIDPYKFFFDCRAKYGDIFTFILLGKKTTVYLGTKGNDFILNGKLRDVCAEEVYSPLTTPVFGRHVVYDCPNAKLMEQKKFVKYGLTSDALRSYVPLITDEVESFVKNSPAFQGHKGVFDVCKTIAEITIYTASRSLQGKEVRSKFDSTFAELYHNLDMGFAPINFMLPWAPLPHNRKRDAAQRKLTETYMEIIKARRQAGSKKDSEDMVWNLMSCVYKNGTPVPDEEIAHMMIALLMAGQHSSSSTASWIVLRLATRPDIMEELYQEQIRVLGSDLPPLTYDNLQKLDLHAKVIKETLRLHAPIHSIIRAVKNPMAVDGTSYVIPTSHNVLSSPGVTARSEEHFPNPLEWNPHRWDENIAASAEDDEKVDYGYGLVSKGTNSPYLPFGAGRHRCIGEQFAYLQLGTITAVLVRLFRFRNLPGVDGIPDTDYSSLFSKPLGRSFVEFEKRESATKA
How it was run: (§1)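 His-tagged CYP51 (Af293 sequence, codon-optimised, E. coli-expressed), cholate-solubilised and Ni-NTA purified, at 1 μM in 0.1 M Tris-HCl pH 8.1 with 25% glycerol. Azole (0.05 mg/ml DMSO stock) titrated in split 4.5 mm cuvettes, with DMSO added to the reference. Difference spectra were read at 500–350 nm. Peak-to-trough change was plotted against concentration. Kd came from Morrison (tight binding), Michaelis-Menten or Hill fits.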

[2] = target: T2, Sterol 14-alpha demethylase cyp51A (Neosartorya fumigata (strain ATCC MYA-4609 / Af293 / CBS 101355 / FGSCA1100) (Aspergillus fumigatus), UniProt Q4WNT5); test: Binding affinity to Aspergillus fumigatus AF293 sterol 14-alpha demethylase isoenzyme A expressed in Escherichia coli; how it was run: as §1
T2 sequence (Q4WNT5 whole entry): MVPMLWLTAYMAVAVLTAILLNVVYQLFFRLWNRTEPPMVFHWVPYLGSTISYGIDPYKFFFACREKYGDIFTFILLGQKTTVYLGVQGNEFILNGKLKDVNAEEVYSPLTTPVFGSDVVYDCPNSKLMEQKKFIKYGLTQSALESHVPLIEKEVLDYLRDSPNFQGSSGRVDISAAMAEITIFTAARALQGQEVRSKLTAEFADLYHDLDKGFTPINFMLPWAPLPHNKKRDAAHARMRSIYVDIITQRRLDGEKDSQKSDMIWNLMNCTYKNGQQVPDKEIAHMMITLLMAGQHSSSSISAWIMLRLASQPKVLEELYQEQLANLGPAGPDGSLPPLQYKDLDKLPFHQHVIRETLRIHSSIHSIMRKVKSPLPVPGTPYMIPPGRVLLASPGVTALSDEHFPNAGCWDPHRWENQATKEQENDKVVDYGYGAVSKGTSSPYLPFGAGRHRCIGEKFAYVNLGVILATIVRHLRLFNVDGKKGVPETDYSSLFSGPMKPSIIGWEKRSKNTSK

Aspergillus fumigatus [3] = test: Antimicrobial activity against Aspergillus fumigatus AF293; type: functional
Aspergillus fumigatus [4] = test: Antimicrobial activity against Aspergillus fumigatus CM237; type: functional
[5] = target: T1, 14-alpha sterol demethylase; test: Binding affinity to Aspergillus fumigatus AF293 sterol 14-alpha demethylase isoenzyme B expressed in Escherichia coli; how it was run: as §1
Aspergillus fumigatus [6] = test: Antimicrobial activity against sterol 14-alpha demethylase isoenzyme A-deficient Aspergillus fumigatus CM237; type: functional
[7] = Binding affinity to Mycobacterium smegmatis CYP51; set-up: species or system Mycolicibacterium smegmatis
Aspergillus fumigatus [8] = test: Antimicrobial activity against sterol 14-alpha demethylase isoenzyme B-deficient Aspergillus fumigatus CEA10; type: functional
[9] = target: Lanosterol 14-alpha demethylase (Candida albicans (strain SC5314 / ATCC MYA-2876) (Yeast), UniProt P10613); test: Binding affinity to Candida albicans CYP51
Sequence of Lanosterol 14-alpha demethylase (P10613 whole entry): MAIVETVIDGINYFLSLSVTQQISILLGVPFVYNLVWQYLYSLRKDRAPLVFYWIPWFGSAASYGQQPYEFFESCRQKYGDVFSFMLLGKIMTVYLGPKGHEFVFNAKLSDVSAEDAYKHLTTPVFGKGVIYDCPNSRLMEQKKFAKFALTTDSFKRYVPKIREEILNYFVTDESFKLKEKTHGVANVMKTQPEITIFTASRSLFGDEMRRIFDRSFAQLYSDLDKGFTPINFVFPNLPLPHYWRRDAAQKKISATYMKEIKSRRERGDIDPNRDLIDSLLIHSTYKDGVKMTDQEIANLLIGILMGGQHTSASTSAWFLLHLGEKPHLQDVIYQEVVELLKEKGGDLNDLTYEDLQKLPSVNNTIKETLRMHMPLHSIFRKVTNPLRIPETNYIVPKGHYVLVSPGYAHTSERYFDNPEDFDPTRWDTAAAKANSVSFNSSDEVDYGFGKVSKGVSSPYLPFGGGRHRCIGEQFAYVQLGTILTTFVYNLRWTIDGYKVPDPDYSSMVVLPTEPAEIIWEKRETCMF

Aspergillus fumigatus [10] = test: Antimicrobial activity against sterol 14-alpha demethylase isoenzyme A-deficient Aspergillus fumigatus CEA10; type: functional
Aspergillus fumigatus [11] = test: Antimicrobial activity against Aspergillus fumigatus CEA10; type: functional

| Compound | Kd [1] [nM] | Kd [2] [nM] | MIC (Aspergillus fumigatus [3]) [µM] | also measured |
| --- | --- | --- | --- | --- |
| Clc1ccccc1C(c1ccccc1)(c1ccccc1)n1ccnc1 [CLOTRIMAZOLE] | 103 | 4790 |  |  |
| CC[C@@H]([C@H](C)O)n1ncn(-c2ccc(N3CCN(c4ccc(OC[C@@H]5CO[C@@](Cn6cncn6)(c6ccc(F)cc6F)C5)cc4)CC3)cc2)c1=O [POSACONAZOLE] | 73 | 2690 | 0.72 |  |
| C[C@@H](c1ncncc1F)[C@](O)(Cn1cncn1)c1ccc(F)cc1F [VORICONAZOLE] | 429 | 3630 | 0.72 | MIC (Aspergillus fumigatus [4]): 1.49 µM (≈ 0.52 µg/mL); Kd [5]: 423 nM; MIC (Aspergillus fumigatus [6]): 0.34 µM (≈ 0.119 µg/mL) |
| OC(Cn1cncn1)(Cn1cncn1)c1ccc(F)cc1F [FLUCONAZOLE] |  | 11900 |  | MIC (Aspergillus fumigatus [3]; read-out: MIC): 105 µg/mL; Kd [7]: 19000 nM; MIC (Aspergillus fumigatus [8]; read-out: MIC): > 327 µg/mL; Kd [9]: 45 nM; MIC (Aspergillus fumigatus [10]; read-out: MIC): 20 µg/mL; MIC (Aspergillus fumigatus [11]; read-out: MIC): > 327 µg/mL |
| CCC(C)n1ncn(-c2ccc(N3CCN(c4ccc(OCC5COC(Cn6cncn6)(c6ccc(Cl)cc6Cl)O5)cc4)CC3)cc2)c1=O (centres undefined) [ITRACONAZOLE] | 31 | 1010 | 0.71 | MIC (Aspergillus fumigatus [8]): 0.85 µM; MIC (Aspergillus fumigatus [10]): 0.053 µM; MIC (Aspergillus fumigatus [11]): 0.85 µM |
